Screening data as filed in PubChem BioAssay.
Apaf-1 act: activates human Apaf-1 apoptosome; Apaf-1 apoptosome caspase-3 activation, DEVD-Rh110 fluorescence; active compounds read low; activity change, negative = activation, % at 20 µM; 0.31% of 330,000 active; AID 489031;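 active = activity change at or below -40% at 20 µM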
Target sequence (O14727 whole entry, looked up): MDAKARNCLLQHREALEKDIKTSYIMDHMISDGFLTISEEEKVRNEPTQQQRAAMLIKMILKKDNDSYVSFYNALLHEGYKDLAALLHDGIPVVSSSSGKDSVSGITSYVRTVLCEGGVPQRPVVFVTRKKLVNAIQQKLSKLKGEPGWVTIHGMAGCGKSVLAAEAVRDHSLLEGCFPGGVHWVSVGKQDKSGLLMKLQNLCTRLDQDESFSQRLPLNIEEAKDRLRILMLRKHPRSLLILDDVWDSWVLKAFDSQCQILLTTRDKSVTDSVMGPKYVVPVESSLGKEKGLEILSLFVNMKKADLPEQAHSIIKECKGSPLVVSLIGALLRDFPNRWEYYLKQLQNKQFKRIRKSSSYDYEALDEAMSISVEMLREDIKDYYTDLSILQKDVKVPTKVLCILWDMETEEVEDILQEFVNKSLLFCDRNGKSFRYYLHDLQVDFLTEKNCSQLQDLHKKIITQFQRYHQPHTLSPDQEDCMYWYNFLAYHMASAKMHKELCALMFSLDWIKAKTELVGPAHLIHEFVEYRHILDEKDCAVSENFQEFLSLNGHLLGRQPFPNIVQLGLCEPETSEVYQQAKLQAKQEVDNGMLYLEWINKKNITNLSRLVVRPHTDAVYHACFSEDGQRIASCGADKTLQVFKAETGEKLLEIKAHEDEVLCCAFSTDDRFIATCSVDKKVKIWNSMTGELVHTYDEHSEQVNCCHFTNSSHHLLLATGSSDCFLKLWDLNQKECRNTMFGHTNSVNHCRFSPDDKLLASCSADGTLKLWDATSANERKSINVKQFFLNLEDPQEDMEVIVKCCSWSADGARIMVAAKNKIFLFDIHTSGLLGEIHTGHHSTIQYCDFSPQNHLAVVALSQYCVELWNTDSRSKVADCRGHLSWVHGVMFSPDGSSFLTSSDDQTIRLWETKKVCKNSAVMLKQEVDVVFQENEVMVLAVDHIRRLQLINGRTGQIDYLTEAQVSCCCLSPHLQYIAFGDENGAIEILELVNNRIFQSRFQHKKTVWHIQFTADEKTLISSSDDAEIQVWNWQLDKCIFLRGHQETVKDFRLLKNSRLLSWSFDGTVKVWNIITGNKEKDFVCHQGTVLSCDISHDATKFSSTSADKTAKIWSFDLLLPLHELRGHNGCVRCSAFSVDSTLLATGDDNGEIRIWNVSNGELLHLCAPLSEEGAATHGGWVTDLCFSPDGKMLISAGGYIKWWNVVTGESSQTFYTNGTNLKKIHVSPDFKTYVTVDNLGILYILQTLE
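Material: biochemical Apaf-1 apoptosome reconstitution; Medium: 20 mM HEPES buffer, pH 7.5, containing CHAPS and BSA; Reagent: dATP, cytochrome c, and (Z-DEVD)2-Rh110 caspase-3 substrate; Times: 30 min preincubation, 50 min reaction, room temperature; Signal: Rh110 fluorescence, excitation 480 nm, emission 540 nm; Measure: Caspase-3 activity via Apaf-1.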
Rh110 interf act: interferes with Rh110 fluorescence, flagging false Apaf-1 activators; shares compounds with Apaf-1 act; Rh110 fluorescence interference, quenched caspase reaction, Ex480/Em540; fluorescence interference (activity change), % at 20 µM, hits read low; 980 tested, under 10 active; AID 504616;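 active = mean activity change at or below -40% when tested at 20 µM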
Apaf-1 act conf2: Apaf-1 (human) activation, single-dose confirmed | shares compounds with Apaf-1 act | reconstituted apoptosome caspase-3 activity, DEVD-Rh110 fluorescence; active compounds read low | activity change, negative = activation, % at 20 µM | 5% of 980 active;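 active = mean activity change at or below -40%, meaning activation of 40% or more, at 20 µM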
Apaf1 act interf: Apaf-1 activator counter-screen fluorescence artifact. shares compounds with Apaf-1 act. fluorescence interference counterscreen, Apaf-1 activator assay. EC50, µM. 55 tested, under 10 active. AID 588592; call rule not given here
A number is an active result; . = inactive; / = no result shown. Only a sample is shown.

SMILES	Apaf-1 act	Rh110 interf act	Apaf-1 act conf2	others
CCOc1cccc2sc(N(CCCN(C)C)C(=O)c3ccc(S(=O)(=O)N4CCc5ccccc5C4)cc3)nc12	.	/	/
Oc1cc(NCCN2CCOCC2)cc2cccnc12	.	/	/
CN(C)Cc1cc(O)c(CN(C)C)cc1O	.	/	/
CCOc1ccc(NS(=O)(=O)c2cc(C(=O)NCCCN3CCOCC3)ccc2C)cc1	.	/	/
COc1ccc(Nc2ccc(C(=O)O)cc2[N+](=O)[O-])cc1	-64	.	.
CCN1CCN(Cc2ccc(NC(=O)c3ccc(C)c(NC(=O)c4cc(-c5ccc(Br)cc5)n[nH]4)c3)cc2C(F)(F)F)CC1	.	/	/
CC1CCCC(NC(=O)COC(=O)CCC(=O)c2cccs2)C1C (stereo unspecified)	-272.6	.	.
O=C(C1CCCCC1)N(Cc1ccccc1)c1ccccn1	-154	.	.
C=CC(=C)CC(NC)c1ccccc1 (stereo unspecified)	-48	.	.
Fc1ccc(NC(=S)Nc2cccc3ccccc23)cc1	.	/	/
CCc1ccc(CNc2ccc(O)cc2)cc1	.	/	/
COc1ccc(C(=O)NCCCNC(=O)c2cc3ccccc3[nH]2)cc1OC	-162	.	.
NC(CO)C(=O)NNCc1ccc(O)c(O)c1O (stereo unspecified)	.	/	/
CN(C)CCCN1c2ccccc2Sc2ccc(C(F)(F)F)cc21	.	/	/
CC1CCCC(NC(=O)COC(=O)c2ccc([N+](=O)[O-])s2)C1C (stereo unspecified)	.	/	/
O=C(CCc1ccccc1)N[C@@H]1c2ccccc2CC[C@H]1OCc1ccccc1	-41	.	.
CCSc1nnc2nc3[nH]c4c(C)cccc4c3nn12	-76	.	.
CC(=O)Nc1ccc(S(=O)(=O)/N=C2\C(=O)c3ccccc3C([O-])=C2n2cc[n+](-c3ccccn3)c2)cc1	.	/	/
O=C(NC1=C(Nc2ccc(Cl)cc2)C(=O)c2ccccc2C1=O)c1ccccc1	.	/	/
Nc1ccc(N2CCCCC2)c2nonc12	.	/	/
O=C(Nc1nnc(S(=O)(=O)N2CCOCC2)s1)c1ccccc1Br	-95	.	.
CN(C)CCCNC(=O)CC1C[C@H](C(=O)N2CCCCC2)[C@@]2(CCc3ccccc3)c3[nH]c4ccccc4c3CCN2C1=O (stereo partly specified)	.	/	/
O=S(=O)(c1ccc(F)cc1)N1CCN(S(=O)(=O)c2ccc3c(c2)OCCO3)CC1	-217.4	.	.
O=C1C(Cl)=C(N2CCC(C(=O)O)CC2)C(=O)c2ccccc21	.	/	/
Cc1ccccc1-c1cc2c(nn1)-c1ccccc1C2=O	.	/	/
SMILES	Apaf-1 act	Rh110 interf act	Apaf-1 act conf2	others
CCc1cccc(NC(=S)Nc2cccc3ccccc23)c1	.	/	/
Cc1cc(N2CCCC2)ccc1NC(=O)COc1ccccc1	.	/	/
COCCCNC(=O)c1ccc2c3c(onc13)-c1ccccc1C2=O	.	/	/
Nc1nnc2c(n1)CCCC2	.	/	/
CC(=O)NC1=C(N(C)C2CCS(=O)(=O)C2)C(=O)c2ccccc2C1=O (stereo unspecified)	.	/	/
Cc1ccc(C(=O)Nc2ccccn2)cc1S(=O)(=O)N1CCOCC1	.	/	/
Clc1ccc(N=c2ssnc2Cl)nc1	.	/	/
CCCCCCCCCCCCCCCC[n+]1cccc2ccccc21	.	/	/
C#CCOCCOCCOCCNc1nc(N2CCN(C(=O)[C@H](CCCCN)n3cc(CN)nn3)CC2)nc(N2CCN(C(=O)[C@H](CCCCN)n3cc(CN)nn3)CC2)n1	.	/	/
CC(C)C[C@@H]1CN=C(N)N1C[C@@H]1CCCN1C[C@H](C)N1C[C@@H](Cc2ccccc2)N(CCCC2CCCC2)C1=N	.	/	/
O=C(NCCC(=O)N1CCN(c2cccc(Cl)c2)CC1)c1ccc(Br)cc1	.	/	/
C#CCOCCOCCOCCNc1nc(N2CCN(C(=O)CCCCCCCCCCNC(=O)[C@H](CCCCN)n3cc(CCO)nn3)CC2)nc(N2CCN(C(=O)CCCCCCCCCCNC(=O)[C@H](CCCCN)n3cc(CCCC(=O)O)nn3)CC2)n1	.	/	/
CCOC(=O)c1sc2nc3c(SCC(=O)O)cc(C(=O)c4ccccc4O)cn3c(=O)c2c1C	-189	.	.
Cc1ccccc1NC(=O)CSc1nnc(NC(=O)c2ccco2)s1	-66	.	.
CCOc1cc(CNc2ccc(O)cc2)ccc1OCc1ccc(Cl)cc1Cl	.	/	/
COc1ccc(C(CNC(=O)c2cccc(S(=O)(=O)N(C)c3ccccc3)c2)N2CCCC2)cc1 (stereo unspecified)	.	/	/
CC1CCCCN1S(=O)(=O)c1ccc(C(=O)N(CCCN(C)C)c2nc3ccc(Br)cc3s2)cc1 (stereo unspecified)	.	/	/
Cc1ccc(N(C)S(=O)(=O)c2cccc(C(=O)Nc3ccc(C)cn3)c2)cc1	.	/	/
O=C(NNC(=S)Nc1ccc(Cl)cc1)c1ccccc1	-66.2	.	.
CCOC(=O)c1ccc(Nc2nc(N)c3cc(OC)c(OC)cc3n2)cc1	.	/	/
C[C@@H](CSc1ccc(Br)cc1)CN1CC[C@H](NC(=O)OCc2ccccc2)CCC1=O	.	/	/
Cn1c(=O)c2[nH]c(=O)cnc2n(C)c1=S	.	/	/
CCC(OCC(O)CN1CCCCC1)c1ccccc1 (stereo unspecified)	-516	.	.
CC1(OC(=O)c2ccc(Cl)nc2)C(=O)C=C2C=C3CCCN3C=C2C1=O (stereo unspecified)	.	/	/
COc1cccc2c1C(=O)C=C(C)C2=O	.	/	/
SMILES	Apaf-1 act	Rh110 interf act	Apaf-1 act conf2	others
C#CCOCCOCCOCCNc1nc(N2CCN(C(=O)[C@H](CCCCN)n3cc(CCCC)nn3)CC2)nc(N2CCN(C(=O)[C@H](CCCCN)n3cc(CCCC)nn3)CC2)n1	.	/	/
O=C1c2[nH]nc(-c3ccccc3O)c2C(c2cccc(Cl)c2)N1Cc1ccco1 (stereo unspecified)	.	/	/
COc1cc2oc3ccccc3c2cc1N(CC(=O)N1CCCCC1)S(=O)(=O)c1ccc(C)cc1	-236	.	.
CN(C)CCC(c1ccc(Cl)cc1)c1ccccn1 (stereo unspecified)	.	/	/
Cc1ccc(-c2nc3ncccn3c2NC(=O)C2CC2)cc1	-52	.	.
COc1ccc(OC)c(C2CC(=O)N3CN(c4cccc(Cl)c4)CSC3=C2C#N)c1 (stereo unspecified)	.	/	/
Cc1cc(C)n2nc(C(=O)N3CCCC(CNS(=O)(=O)c4cccs4)C3)cc2n1 (stereo unspecified)	-394	.	.
CC(/C=C/c1ccc2c(c1)OCO2)=N/NC(=O)c1ccncc1	-41.6	.	.
O=C1NC(=S)N/C1=C/c1cc2c(cc1[N+](=O)[O-])OCO2	.	/	/
O=C(NCCOc1nc(N2CCCCC2)nc(N2CCCCC2)n1)Nc1ccccc1	.	/	/
[O-][n+]1cccc2c(Br)cc(Br)c(O)c21	.	/	/
C#CCOCCOCCOCCNc1nc(N2CCN(C(=O)CCCCCCCCCCNC(=O)Cn3cc(CCCCCN)nn3)CC2)nc(N2CCN(C(=O)CCCCCCCCCCNC(=O)[C@@H](CCSC)n3cc(CCO)nn3)CC2)n1	.	/	/
O=C(c1ccc2ncsc2c1)N1CCCC(C(F)(F)F)C1 (stereo unspecified)	.	/	/
CCCCn1c2ccccc2c2nnc(SCC(=O)NC3=NN=C(c4ccccc4)CS3)nc21	-68.9	/	/
COc1ccccc1N1CCN(Cc2nc(-c3ccc(F)cc3)oc2C)CC1	-236	.	.
COc1ccc(-c2csc(-c3ccc(O)cc3)n2)cc1	-116	.	.
